{
  "source": "BindingDB's records for doi:10.1021/jm970266p",
  "about": "(Universidad Central De Venezuela, 1997)",
  "data": [
    {"target": "T1, Falcipain 2 (Plasmodium falciparum, UniProt Q9N6S8)", "T1 sequence (Q9N6S8 whole entry)": "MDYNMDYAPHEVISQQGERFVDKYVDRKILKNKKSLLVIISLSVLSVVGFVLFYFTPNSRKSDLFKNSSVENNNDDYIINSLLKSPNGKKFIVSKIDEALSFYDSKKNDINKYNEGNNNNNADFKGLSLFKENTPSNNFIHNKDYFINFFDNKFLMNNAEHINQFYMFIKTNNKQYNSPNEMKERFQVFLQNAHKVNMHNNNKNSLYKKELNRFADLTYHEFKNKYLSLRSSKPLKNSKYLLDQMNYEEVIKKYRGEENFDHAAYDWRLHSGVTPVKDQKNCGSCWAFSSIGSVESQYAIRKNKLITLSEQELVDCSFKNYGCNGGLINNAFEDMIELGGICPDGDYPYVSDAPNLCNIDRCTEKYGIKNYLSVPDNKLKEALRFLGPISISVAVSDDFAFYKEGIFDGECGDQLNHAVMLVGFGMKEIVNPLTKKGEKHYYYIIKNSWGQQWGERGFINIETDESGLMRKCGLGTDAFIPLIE", "assay": "Inhibition of falcipain activity", "how_it_was_run": "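Soluble parasite extract containing falcipain (30 nM) preincubated 30 min at room temperature with compound (100× DMSO stocks) and 10 mM DTT in 0.1 M sodium acetate, pH 5.5. Z-Phe-Arg-AMC then added to 50 μM final. Fluorescence (ex 380, em 460 nm) followed continuously for 30 min. Rates compared with DMSO controls. Multiple concentrations tested in duplicate or triplicate; IC50 extrapolated from % control activity curves.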", "units": {"IC50": "µM"}, "values": [
      {"smiles": "COc1cccc(C2CC(=O)C3Sc4cc(F)ccc4N=C3C2)c1OC", "note": "(centres undefined) [2-(2,3-Dimethoxy-phenyl)-7-fluoro-2,3-dihydro-1H,10H-phenothiazin-4-one]", "IC50": 20},
      {"smiles": "O=C1CC(c2ccc(Cl)cc2Cl)CC2=Nc3ccc(F)cc3SC12", "note": "(centres undefined) [2-(2,4-Dichloro-phenyl)-7-fluoro-2,3-dihydro-1H,10H-phenothiazin-4-one]", "IC50": 10},
      {"smiles": "COc1ccc(C2CC(=O)C3Sc4cc(F)ccc4N=C3C2)cc1OC", "note": "(centres undefined) [2-(3,4-Dimethoxy-phenyl)-7-fluoro-2,3-dihydro-1H,10H-phenothiazin-4-one]", "IC50": 20},
      {"smiles": "COc1ccc(C2CC(=O)C3C(=Nc4ccc(F)cc4S3(=O)=O)C2)cc1OC", "note": "(centres undefined) [2-(3,4-Dimethoxy-phenyl)-7-fluoro-5,5-dioxo-2,3,5,10-tetrahydro-1H-5lambda*6*-phenothiazin-4-one]", "IC50": 5},
      {"smiles": "O=C1CC(c2ccc(Cl)cc2)CC2=Nc3ccc(F)cc3SC12", "note": "(centres undefined) [2-(4-Chloro-phenyl)-7-fluoro-2,3-dihydro-1H,10H-phenothiazin-4-one]", "IC50": 5},
      {"smiles": "O=C1CC(c2ccc(Cl)cc2)CC2=Nc3ccc(F)cc3S(=O)(=O)C12", "note": "(centres undefined) [2-(4-Chloro-phenyl)-7-fluoro-5,5-dioxo-2,3,5,10-tetrahydro-1H-5lambda*6*-phenothiazin-4-one]", "IC50": 5},
      {"smiles": "CC1(C)CC(=O)C2Sc3cc(Cl)ccc3N=C2C1", "note": "(centres undefined) [7-Chloro-2,2-dimethyl-2,3-dihydro-1H,10H-phenothiazin-4-one]", "IC50": 30},
      {"smiles": "CC1(C)CC(=O)C2C(=Nc3ccc(Cl)cc3S2(=O)=O)C1", "note": "(centres undefined) [7-Chloro-2,2-dimethyl-5,5-dioxo-2,3,5,10-tetrahydro-1H-5lambda*6*-phenothiazin-4-one]", "IC50": 5},
      {"smiles": "COc1cccc(C2CC(=O)C3Sc4cc(Cl)ccc4N=C3C2)c1OC", "note": "(centres undefined) [7-Chloro-2-(2,3-dimethoxy-phenyl)-2,3-dihydro-1H,10H-phenothiazin-4-one]", "IC50": 10},
      {"smiles": "COc1cccc(C2CC(=O)C3C(=Nc4ccc(Cl)cc4S3(=O)=O)C2)c1OC", "note": "(centres undefined) [7-Chloro-2-(2,3-dimethoxy-phenyl)-5,5-dioxo-2,3,5,10-tetrahydro-1H-5lambda*6*-phenothiazin-4-one]", "IC50": 4},
      {"smiles": "O=C1CC(c2ccc(Cl)cc2Cl)CC2=Nc3ccc(Cl)cc3SC12", "note": "(centres undefined) [7-Chloro-2-(2,4-dichloro-phenyl)-2,3-dihydro-1H,10H-phenothiazin-4-one]", "IC50": 10},
      {"smiles": "O=C1CC(c2ccc(Cl)cc2Cl)CC2=Nc3ccc(Cl)cc3S(=O)(=O)C12", "note": "(centres undefined) [7-Chloro-2-(2,4-dichloro-phenyl)-5,5-dioxo-2,3,5,10-tetrahydro-1H-5lambda*6*-phenothiazin-4-one]", "IC50": 30},
      {"smiles": "COc1ccc(C2CC(=O)C3Sc4cc(Cl)ccc4N=C3C2)cc1OC", "note": "(centres undefined) [7-Chloro-2-(3,4-dimethoxy-phenyl)-2,3-dihydro-1H,10H-phenothiazin-4-one]", "IC50": 30},
      {"smiles": "COc1cccc(C2CC(=O)C3Sc4cc(Cl)ccc4N=C3C2)c1", "note": "(centres undefined) [7-Chloro-2-(3-methoxy-phenyl)-2,3-dihydro-1H,10H-phenothiazin-4-one]", "IC50": 20},
      {"smiles": "O=C1CC(c2ccc(Cl)cc2)CC2=Nc3ccc(Cl)cc3SC12", "note": "(centres undefined) [7-Chloro-2-(4-chloro-phenyl)-2,3-dihydro-1H,10H-phenothiazin-4-one]", "IC50": 4},
      {"smiles": "O=C1CC(c2ccc(Cl)cc2)CC2=Nc3ccc(Cl)cc3S(=O)(=O)C12", "note": "(centres undefined) [7-Chloro-2-(4-chloro-phenyl)-5,5-dioxo-2,3,5,10-tetrahydro-1H-5lambda*6*-phenothiazin-4-one]", "IC50": 4},
      {"smiles": "COc1ccc(C2CC(=O)C3Sc4cc(Cl)ccc4N=C3C2)cc1", "note": "(centres undefined) [7-Chloro-2-(4-methoxy-phenyl)-2,3-dihydro-1H,10H-phenothiazin-4-one]", "IC50": 10},
      {"smiles": "COc1ccc(C2CC(=O)C3C(=Nc4ccc(Cl)cc4S3(=O)=O)C2)cc1", "note": "(centres undefined) [7-Chloro-2-(4-methoxy-phenyl)-5,5-dioxo-2,3,5,10-tetrahydro-1H-5lambda*6*-phenothiazin-4-one]", "IC50": 30},
      {"smiles": "O=C1CC(c2ccccc2)CC2=Nc3ccc(Cl)cc3SC12", "note": "(centres undefined) [7-Chloro-2-phenyl-2,3-dihydro-1H,10H-phenothiazin-4-one]", "IC50": 10},
      {"smiles": "O=C1CC(c2ccccc2)CC2=Nc3ccc(Cl)cc3S(=O)(=O)C12", "note": "(centres undefined) [7-Chloro-5,5-dioxo-2-phenyl-2,3,5,10-tetrahydro-1H-5lambda*6*-phenothiazin-4-one]", "IC50": 4},
      {"smiles": "CC1(C)CC(=O)C2C(=Nc3ccc(F)cc3S2(=O)=O)C1", "note": "(centres undefined) [7-Fluoro-2,2-dimethyl-5,5-dioxo-2,3,5,10-tetrahydro-1H-5lambda*6*-phenothiazin-4-one]", "IC50": 5},
      {"smiles": "COc1cccc(C2CC(=O)C3Sc4cc(F)ccc4N=C3C2)c1", "note": "(centres undefined) [7-Fluoro-2-(3-methoxy-phenyl)-2,3-dihydro-1H,10H-phenothiazin-4-one]", "IC50": 20},
      {"smiles": "COc1cccc(C2CC(=O)C3C(=Nc4ccc(F)cc4S3(=O)=O)C2)c1", "note": "(centres undefined) [7-Fluoro-2-(3-methoxy-phenyl)-5,5-dioxo-2,3,5,10-tetrahydro-1H-5lambda*6*-phenothiazin-4-one]", "IC50": 5},
      {"smiles": "O=C1CC(c2ccccc2)CC2=Nc3ccc(F)cc3SC12", "note": "(centres undefined) [7-Fluoro-2-phenyl-2,3-dihydro-1H,10H-phenothiazin-4-one]", "IC50": 20}
    ]}
  ]
}
